From ChEMBL document CHEMBL4732034, “Amino alcohol acrylonitriles as broad spectrum and tumour selective cytotoxic agents” (RSC Med Chem, 2021)

Columns and labels:
[1] = molecular target: T1, Aryl hydrocarbon receptor (Homo sapiens, UniProt P35869); experiment: Activation of AhR in human HT29-Lucia cells expressing secreted Lucia luciferase reporter gene assessed as increase in receptor transactivation by measuring fold increase in reporter activity at 5 uM measured after 48 hrs by luciferase reporter gene assay relative to control; type: cell-based; settings: HT-29, human, read-out: FC
T1 sequence (P35869 whole entry): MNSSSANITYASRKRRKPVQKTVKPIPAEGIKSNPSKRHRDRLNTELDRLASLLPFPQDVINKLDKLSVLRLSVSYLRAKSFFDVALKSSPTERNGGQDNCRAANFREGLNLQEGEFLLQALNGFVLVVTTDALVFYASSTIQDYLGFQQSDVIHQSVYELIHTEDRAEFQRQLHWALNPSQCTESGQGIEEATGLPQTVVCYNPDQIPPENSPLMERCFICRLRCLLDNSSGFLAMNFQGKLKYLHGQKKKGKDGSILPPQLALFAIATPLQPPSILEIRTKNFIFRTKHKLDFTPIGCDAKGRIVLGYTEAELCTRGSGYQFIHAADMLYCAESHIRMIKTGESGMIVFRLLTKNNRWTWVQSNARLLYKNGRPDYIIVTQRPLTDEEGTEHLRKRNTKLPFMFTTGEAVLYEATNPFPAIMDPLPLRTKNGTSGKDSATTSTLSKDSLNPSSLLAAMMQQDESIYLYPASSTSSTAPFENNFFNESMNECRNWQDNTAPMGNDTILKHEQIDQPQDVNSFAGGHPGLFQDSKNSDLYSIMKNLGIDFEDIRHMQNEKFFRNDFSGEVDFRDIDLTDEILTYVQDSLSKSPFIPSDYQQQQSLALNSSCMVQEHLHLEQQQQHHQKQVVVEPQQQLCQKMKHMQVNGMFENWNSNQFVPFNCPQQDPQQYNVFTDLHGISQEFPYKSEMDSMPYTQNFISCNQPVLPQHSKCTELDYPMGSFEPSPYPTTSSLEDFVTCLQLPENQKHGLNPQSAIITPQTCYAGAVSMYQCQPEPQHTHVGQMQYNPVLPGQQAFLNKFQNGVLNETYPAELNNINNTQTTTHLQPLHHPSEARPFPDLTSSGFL
Method in brief: (§1)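 HT29-Lucia cells (stable secreted Lucia luciferase reporter under a minimal promoter with the human CYP1A1 regulatory sequence, six DREs) were grown without antibiotics for 24 h before compound addition. At 24 and 48 h, supernatant was read by luminescence with QUANTI-Luc. Assays were run twice, and values are fold-change versus DMSO-treated cells. FICZ and CH223191 (5 μM) were included as controls.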

[2] = molecular target: T1, Aryl hydrocarbon receptor; experiment: Activation of AhR in human HT29-Lucia cells expressing secreted Lucia luciferase reporter gene assessed as increase in receptor transactivation by measuring fold increase in reporter activity at 5 uM measured after 24 hrs by luciferase reporter gene assay relative to control; type: cell-based; settings: HT-29, human, read-out: FC; method in brief: as §1
U-87 MG = experiment: Cytotoxicity against human U87 cells assessed as growth inhibition measured after 72 hrs by SRB assay; type: functional, U-87MG ATCC
Method in brief: (§2)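 Cancer lines were kept in DMEM with 10% FBS and glutamine at 37 °C, 5% CO2, and seeded at 2500–4000 cells per well in duplicate. Compound (from 40 mM DMSO stocks) was added 24 h after plating and left for 72 h. Cells were TCA-fixed, stained with SRB and read at 540 nm. GI50 came from an eight-point dose-response, using the change from day-0 optical density, with three to four independent replicates.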

A2780 = experiment: Cytotoxicity against human A2780 cells assessed as growth inhibition measured after 72 hrs by SRB assay; type: functional; method in brief: as §2
NCI-H460 = experiment: Cytotoxicity against human H460 cells assessed as growth inhibition measured after 72 hrs by SRB assay; type: functional; method in brief: as §2
A-431 = experiment: Cytotoxicity against human A431 cells assessed as growth inhibition measured after 72 hrs by SRB assay; type: functional; method in brief: as §2
DU-145 = experiment: Cytotoxicity against human DU-145 cells assessed as growth inhibition measured after 72 hrs by SRB assay; type: functional; method in brief: as §2
BE(2)-C = experiment: Cytotoxicity against human BE2C cells assessed as growth inhibition measured after 72 hrs by SRB assay; type: functional; method in brief: as §2
[3] = Cytotoxicity against human SJG2 cells assessed as growth inhibition measured after 72 hrs by SRB assay; type: functional; settings: SJ-G2; method in brief: as §2
MIA PaCa-2 = experiment: Cytotoxicity against human MIA cells assessed as growth inhibition measured after 72 hrs by SRB assay; type: functional; method in brief: as §2
HT-29 = experiment: Cytotoxicity against human HT29 cells assessed as growth inhibition measured after 72 hrs by SRB assay; type: functional; method in brief: as §2
MCF7 = experiment: Cytotoxicity against human MCF-7 cells assessed as growth inhibition measured after 72 hrs by SRB assay; type: functional; method in brief: as §2
[4] = Cytotoxicity against human MCF10A cells assessed as growth inhibition measured after 72 hrs by SRB assay; type: cell-based, MCF-10A
[5] = Selectivity index, ratio of GI50 for human MCF10A cells to GI50 for human HT-29 cells by SRB assay; type: toxicity; settings: MCF10A cells versus HT-29 cells, read-out: RatioGI50
Method in brief: (§3)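 Fold selectivity is the MCF10A GI50 divided by the cancer-line GI50. Each GI50 is from the 72 h SRB assay: eight-point dose-response, day-0 optical density baseline, three to four separate replicates.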

[6] = Selectivity index, ratio of GI50 for human MCF10A cells to GI50 for human MCF-7 cells by SRB assay; type: toxicity; settings: MCF10A cells versus MCF-7 cells, read-out: RatioGI50; method in brief: as §3
[7] = Selectivity index, ratio of GI50 for human MCF10A cells to GI50 for human A2780 cells by SRB assay; type: toxicity; settings: MCF10A cells versus A2780 cells, read-out: RatioGI50; method in brief: as §3
MDA-MB-468 = experiment: Cytotoxicity against human MDA-MB-468 cells assessed as growth inhibition measured after 72 hrs by SRB assay; type: functional; method in brief: as §2
T47D = experiment: Cytotoxicity against human T47D cells assessed as growth inhibition measured after 72 hrs by SRB assay; type: functional; method in brief: as §2
[8] = Selectivity index, ratio of GI50 for human MCF10A cells to GI50 for human MDA-MB-468 cells by SRB assay; type: toxicity; settings: MCF10A cells versus MDA-MB-468 cells, read-out: RatioGI50; method in brief: as §3
[9] = Selectivity index, ratio of GI50 for human MCF10A cells to GI50 for human T47D cells by SRB assay; type: toxicity; settings: MCF10A cells versus T47D cells, read-out: RatioGI50; method in brief: as §3
[10] = Selectivity index, ratio of GI50 for human MCF10A cells to GI50 for human H460 cells by SRB assay; type: toxicity; settings: MCF10A cells versus H460 cells, read-out: RatioGI50; method in brief: as §3

| Structure (SMILES) | GI50 (U-87 MG) [µM] | GI50 (A2780) [µM] | GI50 (NCI-H460) [µM] | GI50 (A-431) [µM] | GI50 (DU-145) [µM] | GI50 (BE(2)-C) [µM] | GI50 [3] [µM] | GI50 (MIA PaCa-2) [µM] | GI50 (HT-29) [µM] | GI50 (MCF7) [µM] | GI50 at 72 h [4] [µM] | selectivity ratio [5] | also measured |
| --- | --- | --- | --- | --- | --- | --- | --- | --- | --- | --- | --- | --- | --- |
| Cc1ccccc1/N=N/c1ccc(NC(=O)c2ccnn2C)c(C)c1 |  |  |  |  |  |  |  |  |  |  |  |  | fold induction at 5 µM [1]: 0.59; fold induction at 5 µM [2]: 0.69 |
| O=Cc1c2[nH]c3ccccc3c2cc2[nH]c3ccccc3c12 |  |  |  |  |  |  |  |  |  |  |  |  | fold induction at 5 µM [1]: 4.82; fold induction at 5 µM [2]: 2.85 |
| CC1CCCCN1CC(O)COc1ccc(/C=C(\C#N)c2ccc(Cl)c(Cl)c2)cc1 (racemic) | 2.9 | 2.7 | 2.7 | 1.6 | 3 | 2.4 | 2.8 | 2.7 | 0.36 | 2.1 | 2.5 | 6.9 |  |
| COc1ccc(NCC(O)COc2ccc(/C=C(\C#N)c3ccc(Cl)c(Cl)c3)cc2)cc1 (racemic) | 29 | 17 | 16 | 62 | 28 | 41 | 32 | 27 | 3.7 | 5.2 | 19 | 5.1 | selectivity ratio [6]: 3.6 |
| N#C/C(=C\c1ccc(OCC(O)CNC23CC4CC(CC(C4)C2)C3)cc1)c1ccc(Cl)c(Cl)c1 (racemic) | 2.5 | 1.7 | 1.8 | 2.1 | 2.5 | 2.2 | 2 | 1.9 | 0.89 | 2 | 2.5 |  |  |
| CN(C)CC(O)COc1ccc(/C=C(\C#N)c2ccc(Cl)c(Cl)c2)cc1 (racemic) | 3.2 | 2.5 | 2.8 | 1.6 | 2.7 | 2.5 | 2.7 | 2.3 | 0.75 | 1.9 | 2.8 | 3.7 |  |
| N#C/C(=C\c1ccc(OCC(O)CN2CCCCC2)cc1)c1ccc(Cl)c(Cl)c1 (racemic) | 3 | 2.7 | 3 | 2.1 | 2.9 | 2.5 | 2.5 | 2.6 | 0.66 | 2.5 | 2.5 | 3.8 |  |
| N#C/C(=C\c1ccc(OCC(O)CNc2ccccc2)cc1)c1ccc(Cl)c(Cl)c1 (racemic) | 26 | 4.4 | 14 | 16 | 22 | 13 | 18 | 17 | 10 | 13 | 18 |  | selectivity ratio [7]: 4 |
| CC(=O)N1CCN(CC(O)COc2ccc(/C=C(\C#N)c3ccc(Cl)c(Cl)c3)cc2)CC1 (racemic) | 21 | 6.9 | 14 | 10 | 15 | 11 | 13 | 16 | 8.6 | 5.3 | 16 |  | GI50 (MDA-MB-468): 5.9 µM; GI50 (T47D): 6.8 µM; selectivity ratio [6]: 3; selectivity ratio [8]: 2.7; selectivity ratio [9]: 2.3 |
| N#C/C(=C\c1ccc(OCC(O)CN2CCN(c3ccc(Br)cc3)CC2)cc1)c1ccc(Cl)c(Cl)c1 (racemic) | > 50 | 14 | > 50 | > 50 | 31 | 40 | 21 | 57 | 16 | 24 | 49 |  | selectivity ratio [7]: 3.5 |
| N#C/C(=C\c1ccc(OCC(O)CNC2C3CC4CC(C3)CC2C4)cc1)c1ccc(Cl)c(Cl)c1 (racemic) | 2.7 | 2.5 | 2.7 | 2.8 | 2.6 | 2.6 | 2.6 | 2.4 | 1.4 | 2.1 | 2.7 |  |  |
| N#C/C(=C\c1ccc(OCC(O)CN2CCN(c3ccccc3F)CC2)cc1)c1ccc(Cl)c(Cl)c1 (racemic) | 20 | 17 | 1.6 | 14 | 18 | 21 | 18 | 24 | 5.4 | 11 | 15 |  | selectivity ratio [10]: 9.3 |
